Measured values from ChEMBL document CHEMBL4033789, “Discovery of a New Four-Leaf Clover-Like Ligand as a Potent c-MYC Transcription Inhibitor Specifically Targeting the Promoter G-Quadruplex” (J Med Chem, 2018).
The source made the active and inactive calls. The rule behind the calls is not given here.

Columns and labels:
[1] = Binding affinity to 1 uM KRAS promoter G-quadruplex DNA (unknown origin) at 1 uM after 1 min by fluorescence spectroscopic analysis; format: ADME
How it was run: (§1)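 Fluorescence emission spectra of 1 µM compound mixed with 1 µM pre-annealed oligonucleotide (G-quadruplexes folded in 100 mM KCl by heating to 95 °C for 5 min, slow cooling), in Tris-HCl buffer.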

[2] = Binding affinity to 1 uM c-MYC promoter G-quadruplex pu22 DNA (unknown origin) at 1 uM after 1 min by fluorescence spectroscopic analysis; how it was run: as §1
[3] = Stabilization of PDGFA G-quadruplex DNA in human SiHa cells assessed as effect on PDGFA mRNA level at 1.25 to 5 uM fter 6 hrs by RT-PCR method; format: ADME, cell-based
How it was run: (§2)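 SiHa cells (2.0×10^5 per well) treated 6 h; total RNA (2 µg) reverse-transcribed with oligo dT18 and M-MLV at 42 °C for 1 h, 85 °C for 5 min; PCR: 95 °C 5 min, then 30 cycles of 95 °C 30 s, 58 °C 30 s, 72 °C 40 s; products checked on agarose gel.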

[4] = Binding affinity to 1 uM BCL2 promoter G-quadruplex DNA (unknown origin) at 1 uM after 1 min by fluorescence spectroscopic analysis; format: ADME; how it was run: as §1
[5] = Stabilization of HRAS G-quadruplex DNA in human SiHa cells assessed as effect on HRAS mRNA level at 1.25 to 5 uM fter 6 hrs by RT-PCR method; format: ADME, cell-based; how it was run: as §2
SiHa [6] = assay: Induction of apoptosis in human SiHa cells assessed as upregulation of cleaved PARP protein levels at 1.25 to 5 uM after 24 hrs by Western blot analysis relative to control; format: functional, cell-based
How it was run: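 SiHa cells (2.0×10^5 per well) treated 24 h, lysed at 4 °C for 30 min, supernatant cleared at 15,000 rpm; protein measured by BCA, 30 µg resolved on 10% SDS-PAGE, transferred to nitrocellulose, blocked in 5% milk/TBS-Tween 1 h, primary antibodies overnight at 4 °C, HRP secondaries 2 h at room temperature.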

Mus musculus = assay: In vivo stabilization of c-Myc G-quadruplex DNA in human SiHa cells xenografted in nude BALB/c mouse assessed as decrease in c-Myc expression at 20 mg/kg, ip administered every other day for 24 days by immunohistochemistry; format: functional, organism-based
[7] = Binding affinity to BCL2 promoter G-quadruplex DNA (unknown origin) after 1 min by fluorescence titration method; format: ADME
How it was run: (§3)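 Oligonucleotide stock added stepwise to fixed-concentration compound in 10 mM Tris-HCl pH 7.2, 100 mM KCl; equilibrated ≥1 min after each addition, emission read with excitation at 350 nm. KD from fitting titration data to the Benesi–Hildebrand equation; 1:1 stoichiometry checked by Job plot.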

[8] = Binding affinity to 1 uM C-KIT1 promoter G-quadruplex DNA (unknown origin) at 1 uM after 1 min by fluorescence spectroscopic analysis; format: ADME; how it was run: as §1
[9] = Stabilization of KRAS G-quadruplex DNA in human SiHa cells assessed as effect on […] mRNA level at 1.25 to 5 uM fter 6 hrs by RT-PCR method; format: ADME, cell-based; how it was run: as §2
[10] = Stabilization of RET G-quadruplex DNA in human SiHa cells assessed as effect on RET mRNA level at 1.25 to 5 uM fter 6 hrs by RT-PCR method; format: ADME, cell-based
How it was run: (§4)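 SiHa cells (2.0×10^5) dosed 6 h; total RNA reverse-transcribed with oligo dT18 primer and M-MLV (42 °C 1 h, 85 °C 5 min); PCR 95 °C 5 min then 30 cycles (95 °C 30 s, 58 °C 30 s, 72 °C 40 s); products checked on agarose gel.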

[11] = Stabilization of antiparallel HRAS G-quadruplex DNA (unknown origin) assessed as effect on melting temperature at 15 uM by circular dichroism spectroscopic assay; format: ADME
How it was run: (§5)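 CD melting of 3 µM annealed G-quadruplex with or without 15 µM ligand in 10 mM Tris-HCl pH 7.2 with 2 mM KCl (50 mM KCl for htg22 and HRAS); read every 5 °C over 25–95 °C, heating 1 °C/min.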

BJ = assay: Antiproliferative activity against human BJ cells assessed as reduction in colony formation at 0.5 uM measured on day 8 by crystal violet-staining based assay; format: cell-based
How it was run: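 Cells seeded at 300 per well in six-well plates, exposed to compound at 37 °C, 5% CO2, with drug-containing medium replaced every 2 days; after 8 days of culture, colonies fixed with methanol and stained with crystal violet.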

SiHa [12] = assay: Induction of cell cycle arrest in human SiHa cells assessed as accumulation at G0/G1 phase after 12 hrs by propidium iodide-staining based FACS analysis; format: functional
How it was run: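 SiHa cells treated 12 h, fixed in 70% ethanol at 4 °C overnight, stained with 50 µg/mL PI plus 75 KU/mL RNase A in PBS for 30 min in the dark at room temperature; flow cytometry, 1.6×10^4 events per sample, cell cycle distribution analyzed.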

[13] = Stabilization of c-Kit G-quadruplex DNA in human SiHa cells assessed as effect on c-Kit mRNA level at 1.25 to 5 uM fter 6 hrs by RT-PCR method; format: ADME, cell-based; how it was run: as §4
[14] = Binding affinity to KRAS promoter G-quadruplex DNA (unknown origin) after 1 min by fluorescence titration method; format: ADME; how it was run: as §3
[15] = Stabilization of c-Myc promoter pu22 G-quadruplex DNA (unknown origin) assessed as change in melting temperature at 15 uM by circular dichroism spectroscopic assay; how it was run: as §5
[16] = Binding affinity to up to 1 uM c-MYC promoter G-quadruplex pu22 DNA (unknown origin) after 1 min by fluorescence titration method; how it was run: as §3
Homo sapiens = species: Homo sapiens; assay: Stabilization of c-Myc G-quadruplex DNA in human SiHa cells assessed as decrease in c-Myc protein expression at 1.25 to 5 uM after 24 hrs by Western blot method; format: cell-based
How it was run: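 SiHa cells (2.0×10^5) exposed 24 h, lysed at 4 °C; 30 µg protein per lane on 10% SDS-PAGE, transferred to nitrocellulose, milk-blocked, primary antibody overnight at 4 °C, HRP secondary 2 h at room temperature.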

Huh-7 = assay: Cytotoxicity against human Huh7 cells assessed as reduction in cell viability after 24 hrs by MTT assay; format: functional, cell-based; details: Huh-7, 24 h
How it was run: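 Cells seeded at 5.0×10^3 per well, exposed to compound for 24 h; MTT (2.5 mg/mL) added for 4 h, formazan dissolved in DMSO, OD read at 570 nm. Triplicate; IC50 from curves of mean OD against concentration.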

Activity [1]: Not Active | Activity [2]: Active | Activity [3]: Not Active | Activity [4]: Not Active | Activity [5]: Not Active | Kd [7]: 0.8 µM | Activity [8]: Not Active | Activity [9]: Not Active | Activity [10]: Not Active | Activity [11]: Not Active | Activity [13]: Not Active | Kd [14]: 1 µM | ΔTm [15]: 20 °C | Kd [16]: 0.1 µM
Structure (SMILES): CCn1c2ccccc2c2cc(-c3nc(-c4ccc(N5CCN(C)CC5)cc4)c(-c4ccc(N5CCN(C)CC5)cc4)n3-c3ccc(OC)cc3)ccc21
Activity (SiHa [6]): Active | Activity (Mus musculus): Active | Activity (BJ): Non-Toxic | Activity (SiHa [12]): Dose-dependent effect | Activity (Homo sapiens): Active | IC50 (Huh-7): 4.1 µM
